697 NFkB inh = inhibitors of the PMA/ionomycin-induced NF-kB reporter in 697 B cells. 0.33% of 330,000 active. inhibition, % at 4 µM. 697 B-cell NF-kB luciferase reporter, 16 h; in the data active = inhibition above about 35%
Jurkat NFkB inh = lowers PMA/ionomycin-induced NF-kB signal in Jurkat cells; inhibition, % at 4 µM; 0.53% of 330,000 active; AID 435003; PMA/ionomycin-induced NF-kB luciferase reporter, luminescence; in the data active = inhibition above about 50%
CHOP UPR activ = apoptotic UPR (CHOP) activation; CHO-CHOP luciferase reporter, luminescence; percent of tunicamycin response over DMSO baseline; activation, % at 10 µM; 0.34% of 330,000 active;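 active = at 10 µM dose, activation of 40% or more, normalized to positive control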
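System: CHO-CHOP luciferase reporter cell line | Buffer or medium: F12 medium containing 10% fetal bovine serum | Doses: One dose, 10 µM in 0.5% DMSO | Times: 6 h compound exposure at 37 °C after overnight seeding | Signal: Luciferase luminescence | Read-out: % activation vs tunicamycin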
UPR XBP1 act = activators of adaptive arm of unfolded protein response (XBP1); CHO-XBP1 luciferase reporter, IRE1-XBP1 UPR activation, luminescence; percent of tunicamycin response, DMSO as zero; activation, % at 20 µM; 0.33% of 330,000 active; AID 463104;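 active = versus positive control, 20 µM dose yields 30% or more activation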
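Material: CHO cell line with stable XBP1 luciferase reporter; buffer or medium: F12 medium containing 10% fetal bovine serum; compound: single point, 20 µM final compound, 1% DMSO; incubation: 6 h treatment, 37 °C; measured by: glow luminescence from Steady-Glo reagent; evaluation: activation, % of tunicamycin; control set: tunicamycin high, DMSO low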
CHOP inhibitor = CHOP inhibition in unfolded protein response. CHO-K1 CHOP-promoter luciferase, tunicamycin-induced, 15-18 h. inhibition, % at 10 µM. 3.8% of 220,000 active. AID 2732;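 active = compounds that reduced the stress-induced luciferase reporter signal by more than about 70% of percent inhibition, limit read from the data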
CHOP inh conf = confirmation of CHOP induction inhibitors; shares compounds with CHOP inhibitor; CHO-CHOP promoter luciferase reporter, tunicamycin-induced, luminescence; inhibition, % at 10 µM; 45% of 2,100 active;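 active = mean of three repeat readings of reporter signal inhibition above a set limit, cut at about 70% in these data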
Each line names hits and unclear results; the compound was inactive in the other large screens (follow-up assays come after a bar, where shown). The entries come from a sample that favours hits as a whole.

CC(C)=C1C2CCC1C(C(=O)Nc1sc(C)c(-c3ccc(C(C)C)cc3)c1C(N)=O)C2C(=O)O (centres undefined)	CHOP inhibitor 103.1 | CHOP inh conf 99.9
CCOc1ccc(S(=O)(=O)NCCCN2CCOCC2)c2ccccc12	none
Cc1cccc(N2CCN(C3=NC(=O)/C(=C\c4cn[nH]c4-c4ccccc4)S3)CC2)c1	CHOP inhibitor 102.0 | CHOP inh conf inactive
Cc1cccc(N=Nc2c(N)n[nH]c2-c2ccc(Cl)cc2)c1	CHOP inhibitor 109.2 | CHOP inh conf 107.8
O=C(Cn1c(COc2ccccc2)nc2ccccc21)Nc1cc(Cl)cc(Cl)c1	CHOP inhibitor 109 | CHOP inh conf inactive
CCCCCCCCCS(=O)(=O)N/N=C/c1cccc([N+](=O)[O-])c1	CHOP inhibitor 99 | CHOP inh conf 97
CCc1cc(SC#N)cc(CC)c1NC(=O)CCl	CHOP inhibitor 96.6 | CHOP inh conf inactive
NNC(=O)c1cc2ccccc2cc1NS(=O)(=O)c1ccccc1	none (no result: CHOP inhibitor)
CN1CCN(c2ccc(-c3ccc4ccccc4n3)cc2)CC1	CHOP inhibitor 102 (no result: 697 NFkB inh, Jurkat NFkB inh, CHOP UPR activ, UPR XBP1 act) | CHOP inh conf 120
CCOc1cc(/C=N/NC(=O)COc2cccc(C)c2)ccc1OC(=O)c1cccs1	CHOP inhibitor 106 | CHOP inh conf 94
CCCCn1c(N2CCC(Cc3ccccc3)CC2)nc2c1c(=O)[nH]c(=O)n2C	CHOP inhibitor 97 | CHOP inh conf 103
CC1C(=O)C(C)(C)C(=O)OC1c1ccccc1 (centres undefined)	none
CC(C)C(=O)Nc1cccc(NC(=S)NC(=O)c2ccc([N+](=O)[O-])cc2)c1	none
Nc1nnnn1/N=C/c1cccc(Oc2ccccc2)c1	none
Cc1ccc(CNC(=O)C2CCCN(S(=O)(=O)c3c(C)noc3/C=C/N(C)C)C2)cc1 (centres undefined)	none
CCOC(=O)C1=C(C)NC(C)=C(C(=O)OCC)C1/C=C/c1ccccc1	CHOP inhibitor 99 | CHOP inh conf 92
Cc1cc(=O)[nH]c(N=N/C(=N/Nc2ccccc2C)c2ccccc2)n1	CHOP inhibitor 102.9 | CHOP inh conf inactive
COCCn1c(=NC(=O)/C=C/c2ccccc2)sc2cc(NC(C)=O)ccc21	CHOP inhibitor 100 | CHOP inh conf inactive
N#CCCNS(=O)(=O)c1ccc(C(=O)OCCCOC(=O)c2ccc(S(=O)(=O)NCCC#N)cc2)cc1	none (no result: CHOP inhibitor)
CCC(C)c1ccc(NC(=S)NCc2ccccc2OC)cc1 (centres undefined)	CHOP inhibitor 97.0 (no result: 697 NFkB inh, Jurkat NFkB inh, CHOP UPR activ, UPR XBP1 act) | CHOP inh conf inactive
O=C1c2ccccc2-c2onc3ccc(Oc4ccccc4)c1c23	CHOP inhibitor 106.3 | CHOP inh conf 83.8
CN(C)S(=O)(=O)c1ccc(C(=O)OCC(=O)NCc2ccco2)cc1	none
Cc1noc(C)c1C(=O)Nc1cc(Cl)ccc1N1CCOCC1	none (no result: CHOP inhibitor)
C/C(CC(=O)NC(C)(C)C)=N\NC(N)=S	none
COc1cc2c(cc1OC)CN(C(=O)C1CCCN1S(=O)(=O)c1ccc(C)cc1)CC2 (centres undefined)	none (no result: CHOP inhibitor)
Clc1cccc(Cl)c1CSc1cc2c(nn1)-c1ccccc1CC2	none
COc1ccccc1NS(=O)(=O)c1cccc(C(=O)N2CCCCCCC2)c1	none (no result: CHOP inhibitor)
COc1ccccc1Cn1c(=S)[nH]c2cc(C(=O)NCC3CCCO3)ccc2c1=O (centres undefined)	none
CSc1ccc(/C=N/n2c(Cc3ccc(Br)cc3)n[nH]c2=S)cc1	CHOP inhibitor 101 | CHOP inh conf inactive
COc1cc2nc(NC(=O)c3ccc(F)cc3Cl)sc(=O)c2cc1OC	none (no result: CHOP inhibitor)
Clc1cccc(Nc2nc(N3CCOCC3)nc(N3CCOCC3)n2)c1	none (no result: CHOP inhibitor)
Cc1cc(C)c(NC(=O)CSc2nc3ccc(NC(=O)CSc4nnnn4-c4ccccc4)cc3s2)c(C)c1	CHOP inhibitor 97.5 | CHOP inh conf inactive
C/C(=N\NC(=O)c1nnn(-c2nonc2N)c1C(C)C)c1ccc2ccccc2c1	none (no result: CHOP inhibitor)
C=CCOC(=O)C1=C(C)NC(C)=C(C(=O)OCC=C)C1/C=C/c1ccccc1	CHOP inhibitor 100 | CHOP inh conf 105
Cc1cccc(CNc2ccc(C(CC(N)=O)NC(=O)Cc3cccc4ccccc34)cc2[N+](=O)[O-])c1 (centres undefined)	CHOP inhibitor 105 | CHOP inh conf inactive
C=CCN1C(=O)/C(=C/c2ccc(-c3ccc(F)cc3)o2)SC1=S	none (no result: CHOP inhibitor)
CC1(C)CCCN(Cc2c(O)ccc3c(=O)c(-c4nc5ccccc5s4)c(N)oc23)C1	CHOP inhibitor 104.0 | CHOP inh conf inactive
O=c1c2ccccc2sn1-c1ccc(S(=O)(=O)N2CCCCC2)cc1	none (no result: CHOP inhibitor)
CCOC(=O)c1oc2ccc(/C=N/O)c(Cl)c2c1C	CHOP inhibitor 104 | CHOP inh conf inactive
Cc1ccc(CNC(=O)C2CCCN(c3nc4ccsc4c(=O)s3)C2)cc1 (centres undefined)	none
CC(OC(=O)c1cc(S(=O)(=O)N(C)C)ccc1N1CCCC1)C(=O)NCc1ccccc1 (centres undefined)	none (no result: CHOP inhibitor)
Cc1nn(-c2ccc3ccccc3c2)c(=O)c2ccccc12	none
CC(C)c1ccc(NC(=O)CSc2nc(-c3ccccc3F)nc3nc[nH]c23)cc1	CHOP inhibitor 100 | CHOP inh conf 94
CCOC(=O)c1cc(-c2ccccc2)nc2c1c(C)nn2-c1ccccn1	CHOP inhibitor 103 | CHOP inh conf 108
Cc1ccc(S(=O)(=O)N2CCN(c3ccc(C(=O)N4CCOCC4)cc3[N+](=O)[O-])CC2)cc1	none
O=C(NCCc1ccc(Cl)cc1)Nc1cccc(Cl)c1	CHOP inhibitor 100 | CHOP inh conf inactive
Cn1c(=O)c2c(SCc3cccnc3)nc(CC(C)(C)C)nc2n(C)c1=O	none
COc1ccc(C(=O)NC(=O)Nc2cc(C)ccn2)cc1	CHOP inhibitor 105.0 | CHOP inh conf 102.6
O=C(Nc1nc2ccc(SC(F)F)cc2s1)c1ccc(NS(=O)(=O)c2ccc(F)c(F)c2)cc1	CHOP inhibitor 105.8 | CHOP inh conf inactive
Cc1ccc(-c2nc3cc(NS(=O)(=O)c4ccc(C)cc4)ccc3o2)cc1	CHOP inhibitor 105 | CHOP inh conf 80
COc1ccc(OC)c(NC(=O)c2cc(-c3cc(Cl)ccc3O)n[nH]2)c1	CHOP inhibitor 103 | CHOP inh conf inactive
C=CCOC(=O)C1C(=O)CC(C)(O)C(C(=O)OCC=C)C1c1ccc(N(C)C)cc1 (centres undefined)	none
COc1cc(NC(=O)COC(=O)c2cnccn2)c(C)cc1[N+](=O)[O-]	none
O=c1c2ccccc2sn1-c1ccccc1	CHOP inhibitor 108.1 | CHOP inh conf inactive
COC(=O)c1cn(Nc2ncc(C(F)(F)F)cc2Cl)c(=O)c2ccccc12	CHOP inhibitor 99 | CHOP inh conf inactive
CCOC(=O)c1c(NC(=O)C2=C(C)NC(=S)NC2c2ccc(CC)cc2)sc(C)c1C (centres undefined)	CHOP inhibitor 97.2 | CHOP inh conf inactive
O=C(OCn1nnc2ccccc2c1=O)c1cccc(S(=O)(=O)N2CCOCC2)c1	none (no result: CHOP inhibitor)
Cc1nn(CCC#N)c2nc(-c3ccccc3)cc(C(F)(F)F)c12	CHOP inhibitor 106 | CHOP inh conf 83

Source: PubChem (several laboratories)
